Assay results: ChEMBL document CHEMBL1641469, “New Hedgehog/GLI signaling inhibitors from Excoecaria agallocha” (Bioorg Med Chem Lett, 2011)
Active and inactive are the calls of the source. The calls are words filed in the database; no cut-off is given here.

Experiments:
[1] = Inhibition of human HH/Gli1-mediated transcriptional activity in tetracycline-treated human HaCaT cells treated after 12 hrs of tetracycline addition by luciferase reporter gene assay; format: cell-based
Method in brief: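 HaCaT cells carrying a GLI1-driven luciferase construct, seeded at 2 × 10⁵ cells per well; compounds added 12 h after tetracycline induction; luciferase activity and cell viability read at the same time point.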

DU-145 = experiment: Cytotoxicity against human DU145 cells after 24 hrs by FMCA method; format: functional, cell-based; conditions: DU-145, 24 h
Method in brief: (§1)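 Cells (PANC1, DU145, C3H10T1/2) exposed to compounds in 0.05% DMSO; viability measured, n = 3; IC50 values derived from concentration–response.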

[2] = Cytotoxicity against mouse C3H10T1/2 cells after 24 hrs by FMCA method; format: functional, cell-based; conditions: C3H 10T1/2, 24 h; method in brief: as §1
PANC-1 [3] = experiment: Cytotoxicity against human PANC1 cells after 24 hrs by FMCA method; format: functional, cell-based; conditions: PANC-1, 24 h; method in brief: as §1
PANC-1 [4] = experiment: Inhibition of human HH/Gli1-mediated induction of nuclear Gli1 level in human PANC1 cells at 1.6 uM by Western blot analysis; format: cell-based
Method in brief: (§2)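 PANC1 cells treated, then full, cytosolic and nuclear fractions prepared; GLI1, PTCH and BCL2 protein levels assessed by Western blotting.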

PANC-1 [5] = experiment: Inhibition of human HH/Gli1-mediated expression of BCL-2 in human PANC1 cells by Western blot analysis; format: cell-based; method in brief: as §2
PANC-1 [6] = experiment: Inhibition of human HH/Gli1-mediated PTCH mRNA expression in human PANC1 cells transfected with Smo siRNA at 0.7 to 1.4 uM by RT-PCR analysis; format: cell-based
Method in brief: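 PANC1 cells transfected with Smo siRNA (non-targeting siRNA at same concentration as control), Smo depletion confirmed by Western blot; treated cells then assayed for Ptch mRNA by real-time quantitative RT-PCR.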

PANC-1 [7] = experiment: Inhibition of human HH/Gli1-mediated PTCH mRNA expression in human PANC1 cells at 0.7 to 1.4 uM by RT-PCR analysis; format: cell-based
Method in brief: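 PANC1 cells treated in 0.05% DMSO; Ptch mRNA quantified by RT-PCR with GAPDH as internal control; n = 3.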

PANC-1 [8] = experiment: Inhibition of human HH/Gli1-mediated expression of PTCH in human PANC1 cells by Western blot analysis; format: cell-based; method in brief: as §2
[9] = Homo sapiens, HaCaT, 12 h, read-out: IC50

SMILES | IC50 ([1]; hacat) | IC50 (DU-145) | IC50 [2] | IC50 (PANC-1 [3]) | IC50 [1, 9] | other results
C[C@@H]1O[C@@H](Oc2c(-c3ccc(O)c(O)c3)oc3cc(O)cc(O)c3c2=O)[C@H](O)[C@H](O)[C@H]1O [QUERCITRIN] | Not Active |  |  |  |  | 
CC(=O)O[C@H]1[C@H](Oc2c(-c3ccc(O)cc3)oc3cc(O)cc(O)c3c2=O)O[C@@H](C)[C@H](O)[C@H]1O | Not Active |  |  |  |  | 
COc1ccc(-c2oc3cc(O)cc(O)c3c(=O)c2O[C@@H]2O[C@@H](C)[C@H](O)[C@@H](O)[C@H]2O)cc1 | Not Active |  |  |  |  | 
C[C@@H]1O[C@@H](OC[C@H]2O[C@@H](Oc3c(-c4ccc(O)c(O)c4)oc4cc(O)cc(O)c4c3=O)[C@H](O)[C@@H](O)[C@@H]2O)[C@H](O)[C@H](O)[C@H]1O [RUTIN] | Not Active |  |  |  |  | 
O=c1c(O[C@@H]2O[C@@H](CO)[C@H](O)[C@H]2O)c(-c2ccc(O)cc2)oc2cc(O)cc(O)c12 [JUGLANIN] |  | 2.4 µM | > 100 µM | 1.8 µM | 2 µM | 
C[C@@H]1O[C@@H](Oc2c(-c3ccc(O)cc3)oc3cc(O)cc(O)c3c2=O)[C@H](O)[C@H](O)[C@H]1O [AFZELIN] | Not Active |  |  |  |  | 
CO[C@@H]1[C@@H](O)[C@H](C)O[C@@H](OC[C@@]2(O)CO[C@@H](Oc3c(-c4ccc(O)c(O)c4)oc4cc(O)cc(O)c4c3=O)[C@@H]2O)[C@@H]1O |  | 22 µM | > 100 µM | 20 µM | 19.1 µM | 
CO[C@@H]1[C@@H](O)[C@H](C)O[C@@H](Oc2c(-c3ccc(O)c(O)c3)oc3cc(O)cc(O)c3c2=O)[C@@H]1O |  | 0.8 µM | > 100 µM | 0.7 µM | 0.5 µM | inhibition (PANC-1 [4]): Active; inhibition (PANC-1 [5]): Dose-dependent effect; inhibition (PANC-1 [6]): Active; inhibition (PANC-1 [7]): Active; inhibition (PANC-1 [8]): Dose-dependent effect
